Results of several laboratories.
Protocols differ between the studies behind these lines.
Target: Casein kinase I isoform epsilon (CSNK1E, Homo sapiens, UniProt P49674)

SMILES	effect on	method	concentration	remaining binding
FC(F)(F)Oc1cccc(-c2cnc3ccc(-c4ccncc4)nn23)c1	cell-free assay	competition with immobilised ligand	5 µM	12%
CN(C)c1ncc(F)c(-c2cnn3ncccc23)n1	binding		1 µM	100%
O=C(c1ccc(Nc2nccc(-c3cc4ccccc4s3)n2)cc1)N1CCC(N2CCCC2)CC1	binding	competition with immobilised ligand	1 µM	100%
CN(c1nccc(-c2cnn3ncccc23)n1)C1CC1	binding		1 µM	100%
C=CC(=O)N1CCC(C(=O)NCC(=O)N2CCN(c3nc(-c4cnc(N)nc4C(F)F)nc(N4CCOCC4)n3)CC2)CC1	binding	competition with immobilised ligand	1 µM	87%
Cc1cc(C)c(-n2ccn3nc(-c4cccnc4)cc23)cc1NC(=O)c1cc(C#N)cc(S(F)(F)(F)(F)F)c1	cell-free assay	competition with immobilised ligand	0.1 µM	98.7%
O=C(Nc1c[nH]nc1C(=O)NC1CCNCC1)c1cc(F)cc(F)c1	binding	competition with immobilised ligand	1 µM	73%
COc1cnc(Nc2cccc(S(N)(=O)=O)c2)nc1N1CCN(c2ccccc2)CC1	binding	competition with immobilised ligand	1 µM	100%
c1cnn2ncc(-c3ccnc(N4CCC45COC5)n3)c2c1	binding		1 µM	53%
O=C1NC(c2ccccn2)Sc2ccccc21 (stereo not shown)	cell-free assay	competition with immobilised ligand	1 µM	98%
COc1ncc2cc3ccccc3nc2c1C#N	cell-free assay	competition with immobilised ligand	5 µM	86%
CC1CCCN1c1nccc(-c2cnn3ncccc23)n1 (stereo not shown)	binding		1 µM	100%
O=C(c1ccc(Nc2ncc(Cl)c(-c3ccc(Cl)s3)n2)cc1)N1CCC(N2CCCC2)CC1	binding	competition with immobilised ligand	1 µM	100%
N[C@@H]1CCN(c2nccc(-c3cnn4ncccc34)n2)C1	binding		1 µM	31%
CN(c1ccnc(CNc2nc(Nc3ccc4c(c3)CC(=O)N4)ncc2C(F)(F)F)n1)S(C)(=O)=O	cell-free assay	competition with immobilised ligand	1 µM	100%
C[C@@H]1CCN(c2nccc(-c3cnn4ncccc34)n2)C1	binding		1 µM	86%
O=C(NCc1ncc(C(F)(F)F)cc1Cl)c1ccc2c(c1)C1(CCS(=O)(=O)CC1)[C@H](C1CC1)N2S(=O)(=O)c1ccc(F)cc1	cell-free assay	competition with immobilised ligand	1 µM	100%
O=C(c1ccc(Nc2ncc(Cl)c(-c3cc4ccccc4s3)n2)cc1)N1CCC(N2CCCC2)CC1	binding	competition with immobilised ligand	1 µM	100%
C[C@@H]1CN(c2cc(-c3n[nH]c4ccc(OC5(C)CC5)cc34)ncn2)C[C@H](C)O1	cell-free assay	competition with immobilised ligand	0.1 µM	100%
c1cncc(-c2cccc(Nc3nccc(NC4CCCCC4)n3)c2)c1	binding	competition with immobilised ligand	10 µM	11%
CC(=O)N1CCC(c2ccc(C(=O)NC3=NCCN3)cc2C(F)(F)F)CC1	cell-free assay	competition with immobilised ligand	1 µM	100%
Cc1cnn2ncc(-c3ccnc(N(C)C)n3)c2c1	binding		1 µM	60%
